# Experimental data taken from ChEMBL document CHEMBL1806474, “Diversity oriented design of various hydrazides and their in vitro evaluation against Mycobacterium tuberculosis H37Rv strains” (2011).
# Assays:
# Assay type in all cases: functional
# [1] = system: Mycobacterium tuberculosis; experiment: Growth inhibition of Mycobacterium tuberculosis H37Rv ATCC 27294 after 5 to 8 days by microplate alamar blue assay
# [2] = system: Mycobacterium tuberculosis; experiment: Antimycobacterial activity against Mycobacterium tuberculosis H37Rv ATCC 27294 after 5 to 8 days by microplate alamar blue assay
# [3] = system: Mycobacterium tuberculosis; experiment: Antimycobacterial activity against Mycobacterium tuberculosis
# In short: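 Radiometric BACTEC 460 assay in 7H12 broth (BACTEC-12B, 4 mL) with M. tuberculosis H37Rv ATCC 27294. Inoculum came from 7H9/glycerol/0.05% Tween 80 cultures at OD550 0.45–0.55, diluted to reach GI 999 in five days. Compounds were from 1 mg/mL DMSO stocks, with DMSO controls. GI was read daily at 37 °C, 5–8 days. % inhibition = [1 − (GI test/GI control)] × 100. MIC was set against a 1:100 diluted control.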
# [4] = Mycobacterium tuberculosis, H37Rv ATCC 27294
Compound,growth inhibition (GI) [1] [%],"MIC99 [2, 4] [µg/mL]",MIC [3] [µg/mL],MIC97 [2] [µg/mL],"MIC95 [2, 4] [µg/mL]"
O=C1Oc2ccc3ccccc3c2C(=O)/C1=N/Nc1ccc([N+](=O)[O-])cc1,94,< 6.25,–,–,–
CC(=O)c1c(C)[nH]c(C(=O)N/N=C/c2ccc(C)cc2)c1C,92,< 6.25,–,–,–
CCCc1cc(=O)oc2c3c(c4c(c12)OC(C)(C)C=C4)O[C@H](C)[C@@H](C)[C@@H]3O [CALANOLIDE A],–,–,3.13,–,–
O=C1Nc2ccc(Cl)cc2C(=O)/C1=N/Nc1ccccc1[N+](=O)[O-],64,< 6.25,–,–,–
O=C1Oc2ccc(-c3ccccc3)cc2C(=O)/C1=N/Nc1ccc(F)cc1,18,< 6.25,–,–,–
O=C1Oc2ccc3ccccc3c2C(=O)/C1=N/Nc1ccccc1,62,< 6.25,–,–,–
CC(=O)c1c(C)[nH]c(C(=O)N/N=C/c2ccc(N(C)C)cc2)c1C,18,< 6.25,–,–,–
CN1C(=O)/C(=N\Nc2ccccc2[N+](=O)[O-])C(=O)c2ccccc21,94,< 6.25,–,–,–
CC(=O)c1c(C)[nH]c(C(=O)N/N=C/c2cccc([N+](=O)[O-])c2)c1C,18,< 6.25,–,–,–
O=C1Oc2ccc(-c3ccccc3)cc2C(=O)/C1=N/Nc1ccccc1[N+](=O)[O-],25,< 6.25,–,–,–
Cc1cccc(N/N=C2\C(=O)Nc3cc(Cl)ccc3C2=O)c1,70,< 6.25,–,–,–
Cc1cccc(N/N=C2\C(=O)Nc3c(cccc3[N+](=O)[O-])C2=O)c1,95,< 6.25,–,–,–
O=C1Nc2c(cccc2[N+](=O)[O-])C(=O)/C1=N/Nc1ccccc1[N+](=O)[O-],80,< 6.25,–,–,–
O=C1Oc2ccc(-c3ccccc3)cc2C(=O)/C1=N/Nc1cccc(F)c1Cl,19,< 6.25,–,–,–
O=C1Nc2c(cccc2[N+](=O)[O-])C(=O)/C1=N/Nc1cccc(Cl)c1,82,< 6.25,–,–,–
O=C1Oc2ccc3ccccc3c2C(=O)/C1=N/Nc1ccc(Cl)cc1,88,< 6.25,–,–,–
O=C1Nc2cc([N+](=O)[O-])ccc2C(=O)/C1=N/Nc1ccc(Cl)c(F)c1,70,< 6.25,–,–,–
O=C1Nc2c(cccc2[N+](=O)[O-])C(=O)/C1=N/Nc1ccc(Cl)c(Cl)c1,79,< 6.25,–,–,–

Compound,growth inhibition (GI) [1] [%],"MIC99 [2, 4] [µg/mL]",MIC [3] [µg/mL],MIC97 [2] [µg/mL],"MIC95 [2, 4] [µg/mL]"
O=C1Nc2ccccc2C(=O)/C1=N/Nc1ccccc1,97,< 6.25,–,–,–
O=C1Nc2c(cccc2[N+](=O)[O-])C(=O)/C1=N/Nc1ccc(Cl)cc1,61,< 6.25,–,–,–
O=C1Nc2cc([N+](=O)[O-])ccc2C(=O)/C1=N/Nc1ccccc1-c1ccccc1,100,< 6.25,–,–,–
O=C1Nc2ccc(Cl)cc2C(=O)/C1=N/Nc1ccc(Cl)cc1,98,< 6.25,–,–,–
O=C1Nc2c(cccc2[N+](=O)[O-])C(=O)/C1=N/Nc1cccc([N+](=O)[O-])c1,60,< 6.25,–,–,–
COc1ccc(N/N=C2\C(=O)Oc3ccc4ccccc4c3C2=O)cc1,55,< 6.25,–,–,–
O=C1Nc2c(ccc(Cl)c2Cl)C(=O)/C1=N/Nc1ccc([N+](=O)[O-])cc1,89,< 6.25,–,–,–
Cc1cccc(N/N=C2\C(=O)Oc3ccc(-c4ccccc4)cc3C2=O)c1,23,< 6.25,–,–,–
Cc1c(Cl)cccc1N/N=C1\C(=O)Nc2cc([N+](=O)[O-])ccc2C1=O,98,< 6.25,–,–,–
Cc1cc(C)cc(N/N=C2\C(=O)Oc3ccc4ccccc4c3C2=O)c1,58,< 6.25,–,–,–
O=C1Nc2cc([N+](=O)[O-])ccc2C(=O)/C1=N/Nc1ccc(Br)cc1,100,< 6.25,–,–,–
CO[C@H]1/C=C/O[C@@]2(C)Oc3c(C)c(O)c4c(O)c(c(/C=N/N5CCN(C)CC5)c(O)c4c3C2=O)NC(=O)/C(C)=C\C=C\[C@H](C)[C@H](O)[C@@H](C)[C@@H](O)[C@@H](C)[C@H](OC(C)=O)[C@@H]1C [RIFAMPIN],–,–,–,0.015,0.25
O=C1Oc2ccc(-c3ccccc3)cc2C(=O)/C1=N/Nc1c(Cl)cccc1Cl,23,< 6.25,–,–,–
Cc1cccc(N/N=C2\C(=O)Oc3ccc4ccccc4c3C2=O)c1C,64,< 6.25,–,–,–
CC(=O)c1c(C)[nH]c(C(=O)N/N=C/c2ccc([N+](=O)[O-])cc2)c1C,32,< 6.25,–,–,–
CC(=O)c1c(C)[nH]c(C(=O)N/N=C/c2cccc(Cl)c2)c1C,29,< 6.25,–,–,–
Cc1ccccc1N/N=C1\C(=O)Oc2ccc(-c3ccccc3)cc2C1=O,17,< 6.25,–,–,–
O=C1Nc2c(ccc(Cl)c2Cl)C(=O)/C1=N/Nc1ccccc1,85,< 6.25,–,–,–
